Experimental findings from ChEMBL document CHEMBL4513216, “Probing the Open Global Health Chemical Diversity Library for Multistage-Active Starting Points for Next-Generation Antimalarials” (ACS Infect Dis, 2020) are described below.

The data set can be described thus: Toxicity liver stage against HepG2, at 10uM. Details: test concentration 10 uM, cell line HepG2-A16-CD81EGFP. It is filed as cell-based. Conditions: human, HepG2-A16-CD81EGFP cells; read-out: INHIBITION
A digest of the protocol:
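Uninfected HepG2-A16-CD81EGFP cells, 3 × 10^3 per well, 1536-well, plated on prespotted compound at 10 μM final, parasite-free screening media added to match infected plates; puromycin 10 μM positive, DMSO 0.5% negative; run in parallel with 48 h PbLuc assay at 37 °C, 5% CO2; viability by CellTiter-Glo luminescence, normalized to controls.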
For `CC1CCN(c2ncc(C#N)c(N)n2)CC1`, the cytotoxicity at 10 µM came out at 15.5%.

`CCN1CC(COc2ccc(OC)cc2)Oc2ccncc2S1(=O)=O` (stereo unspecified): the cytotoxicity at 10 µM was -7.6%.

For the molecule `O=C1c2cccnc2OC(CN2CCOCC2)CN1C1CCC1` (stereo unspecified), the cytotoxicity at 10 µM is -4.18%.

Regarding `Nc1nc2c(c(NC(=O)Nc3ccc(Cl)c(Cl)c3)n1)CCCC2`, the cytotoxicity at 10 µM was -6.92%.

With `CN(C)S(=O)(=O)N1CC(c2nc(-c3ccsc3)no2)C1`, the cytotoxicity at 10 µM is -6.6%.

`CN1C(Cn2cccn2)C[C@@H]2CN(Cc3cnn(C)c3)CC[C@@H]21` (stereo partly specified): the cytotoxicity at 10 µM was 3.16%.

As for `COCCN1CCn2cc(CNC(=O)C3CCC3)nc2C1`, the cytotoxicity at 10 µM came out at 3.68%.

Turning to `COC[C@@]12CCO[C@@H]1CCN(C(=O)Cc1ccccc1C)C2`, the cytotoxicity at 10 µM is 2.05%.

As for `CCCc1nnsc1C(=O)NCC1CCN(c2ccccn2)CC1`, the cytotoxicity at 10 µM is -16.7%.

With `CS(=O)(=O)NC(c1ccccc1)c1ccc2c(c1)CCCO2` (stereo unspecified), the cytotoxicity at 10 µM was 0.682%.

Regarding `COC(=O)c1cccc(C(=O)N(C)Cc2cccc(F)c2)c1`, the cytotoxicity at 10 µM was 5.75%.

Consider `O=c1[nH]c(C2CCOC2)nc2ccc(Cl)cc12` (stereo unspecified), for which the cytotoxicity at 10 µM is -12%.

As to `CCOCCN1CCN(CCC(=O)N2CCCCC2)CC1C` (stereo unspecified), the cytotoxicity at 10 µM was -5.99%.

For the molecule `COc1cc(CSc2nnc(C)n2CC(N)=O)ccc1SC`, the cytotoxicity at 10 µM was -7.91%.

For the molecule `CNS(=O)(=O)c1cccc(C(C)NCc2ccccc2OC)c1` (stereo unspecified), the cytotoxicity at 10 µM was -2.59%.

For `Cc1nc(C)c(CNCc2nnc3n2CCCC3C(F)(F)F)s1` (stereo unspecified), the cytotoxicity at 10 µM came to 3.28%.

For `Cc1cncc(NCC(O)c2ccco2)n1` (stereo unspecified), the cytotoxicity at 10 µM turned out to be 5.58%.

For `CC(C)(C)C(=O)NCCC(=O)NC(C)(C)c1ccc2c(c1)OCO2`, the cytotoxicity at 10 µM was -1.26%.

Take `CSCC(=O)Nc1cccc(Oc2ccccn2)c1`: the cytotoxicity at 10 µM was -6.1%.

For the molecule `COc1c(Br)cccc1CCNC(=O)c1csnn1`, the cytotoxicity at 10 µM is -2.5%.

For `CC(Nc1ccn(Cc2ccccn2)n1)C(=O)NC(C)(C)C` (stereo unspecified), the cytotoxicity at 10 µM was -2.08%.

For the molecule `COc1ccc(C(NCc2cccc(C#N)c2)C(C)C)cc1` (stereo unspecified), the cytotoxicity at 10 µM was determined as 17%.

With `Cc1cc(-c2nnn(CCC(N)=O)n2)ccc1F`, the cytotoxicity at 10 µM was -8.71%.

`O=C(CN1CCCC1Cn1cncn1)Nc1cccnc1` (stereo unspecified): the cytotoxicity at 10 µM is -14.6%.

In the case of `Cc1cccc(CNCc2c(C)nn(C)c2N2CCOCC2)n1`, the cytotoxicity at 10 µM was -10.9%.

Turning to `CCc1ccc(C(=O)Nc2ccc(CC3CC(=O)NC3=O)cc2)cc1` (stereo unspecified), the cytotoxicity at 10 µM was -13.5%.

Take `Cc1cnn(CC2CN(CCc3ccncc3)CCO2)c1` (stereo unspecified): the cytotoxicity at 10 µM is -13.6%.

For `Cc1cc(C)cc(CN2CCN(C(=O)COCC3CCCO3)CC2=O)c1` (stereo unspecified), the cytotoxicity at 10 µM was found to be 4.07%.

As to `CCCOCC(=O)N1CCC2(CC1)c1nc[nH]c1CCN2S(C)(=O)=O`, the cytotoxicity at 10 µM amounted to 3.22%.

With `Cn1ccnc1CN1CCC(c2ccnc(-c3cccc(O)c3)c2)C1` (stereo unspecified), the cytotoxicity at 10 µM came to 6.52%.

For the molecule `CCn1nc(CC(C)C)cc1C(=O)N1CCN([C@H]2CCCC[C@@H]2O)CC1`, the cytotoxicity at 10 µM is -6.98%.

Turning to `Cc1nc(N2CCN(C)CC2)ncc1C(=O)N1CC[C@](C)(O)[C@H](C)C1`, the cytotoxicity at 10 µM is 1.88%.

For the molecule `Cc1cc(C2CCC2)nc(N2CC(n3cccn3)C2)n1`, the cytotoxicity at 10 µM is -3.59%.

For `CC(C)NS(=O)(=O)c1cc(C(=O)O)cc(-c2ccc3c(c2)OCO3)c1`, the cytotoxicity at 10 µM is 0.873%.

For `Cc1cc(C(=O)N2CCc3ncnc(N4CCSCC4)c3CC2)[nH]n1`, the cytotoxicity at 10 µM was -6.98%.

With `Nc1nnc(CCNc2ncnc3c2CCN(C(=O)C2CC2)C3)s1`, the cytotoxicity at 10 µM was -7%.

Turning to `CCc1nnc(N2CCN(c3ccccc3)C(=O)C2)o1`, the cytotoxicity at 10 µM is -8.74%.

`COc1ccc(OCc2cc(C(=O)N3CCOCC3)n[nH]2)c(Cl)c1`: the cytotoxicity at 10 µM was -3.66%.

As for `Cc1cc(C)cc(CCC(=O)N(C)CCc2cn[nH]c2)c1`, the cytotoxicity at 10 µM turned out to be 3.04%.

Take `O=C1OCCN1Cc1cc(C(F)(F)F)ccc1F`: the cytotoxicity at 10 µM was -5.52%.

For the molecule `CCOC(=O)N1CCCn2nc(C(=O)NCCN(C)C)cc2C1`, the cytotoxicity at 10 µM amounted to 3.13%.

Turning to `Cc1cccnc1CN1CCC(c2nnc(Cn3cccn3)n2C)CC1`, the cytotoxicity at 10 µM is -11.5%.

In the case of `CC(C)N(C)S(=O)(=O)N(C)Cc1ccc2c(c1)OCCO2`, the cytotoxicity at 10 µM is -2.84%.

For `CN1CCOC(CNCc2ccccc2OCc2ccccn2)C1` (stereo unspecified), the cytotoxicity at 10 µM is -9.39%.

As for `COc1cc(CNCc2ccc(-n3nc(C)cc3C)nc2)cc(OC)c1`, the cytotoxicity at 10 µM is -8.57%.

`CN(Cc1nnc(C2CC2)o1)C1CCCN(c2cccnn2)C1` (stereo unspecified): the cytotoxicity at 10 µM was -10.7%.

Regarding `CC(C)(C)c1cc(NC(=O)CN2CCc3cncnc3C2)on1`, the cytotoxicity at 10 µM is -8.78%.

Regarding `COc1cccc(S(=O)(=O)NC(=O)CCC2CCCO2)c1` (stereo unspecified), the cytotoxicity at 10 µM was -14.7%.

Consider `COc1ccc(COCC(=O)N2CCCC(n3cncn3)C2)cc1` (stereo unspecified), for which the cytotoxicity at 10 µM was -11.1%.

For the molecule `Cc1cnn(CC2CN(Cc3nc(-c4ccco4)no3)CCO2)c1` (stereo unspecified), the cytotoxicity at 10 µM was -20.3%.

On to `CN(Cc1cn(-c2ccccc2)nn1)C1CCCN(c2cccnn2)C1` (stereo unspecified), for which the cytotoxicity at 10 µM was -20.5%.

As for `c1ccc(-n2ccc(CN3CCCCC3Cn3cncn3)n2)cc1` (stereo unspecified), the cytotoxicity at 10 µM was -7.85%.

Consider `CSc1ccc(C)c(C(=O)N2CCCC(n3cncn3)C2)c1` (stereo unspecified), for which the cytotoxicity at 10 µM is -13.1%.

For `Cc1cnn(CC2CCCN2Cc2nccn2CC(F)(F)F)c1` (stereo unspecified), the cytotoxicity at 10 µM was -8.5%.

As for `CCN1CCN(C2CCN(Cc3nnc(C(C)C)o3)CC2)C1=O`, the cytotoxicity at 10 µM is -0.677%.

With `CC(C)COC(C)C(=O)NCc1ccccc1` (stereo unspecified), the cytotoxicity at 10 µM was 4.79%.

For `Fc1ccc(-c2nnc(CN3CCOC(Cn4cncn4)C3)o2)cc1` (stereo unspecified), the cytotoxicity at 10 µM was -5.97%.

For `CCOc1c(Cl)cccc1NCc1cc(C)on1`, the cytotoxicity at 10 µM stood at 1.04%.

As to `Cc1cnn(C2CCCN(C(=O)c3sccc3-n3cnnn3)C2)c1` (stereo unspecified), the cytotoxicity at 10 µM is -8.72%.

`O=C(CCc1cccnc1)N1CCCC(n2cncn2)C1` (stereo unspecified): the cytotoxicity at 10 µM was -10.9%.

Turning to `NC(=O)CN1CCCN(C(=O)Cc2ccc3ccccc3c2)CC1`, the cytotoxicity at 10 µM was 7.82%.

With `CCOc1nnc(CNC2CCCN(c3ccc(C)nn3)C2)s1` (stereo unspecified), the cytotoxicity at 10 µM is -9.31%.

For `CN(C)C(=O)CN1CCC2(CCCN(Cc3cccn3C)C2)C1=O` (stereo unspecified), the cytotoxicity at 10 µM was 11.3%.

Take `CC(=O)N1[C@H](CN(C)C)C[C@@H]2CN(C(=O)c3cccn3C)CC[C@@H]21`: the cytotoxicity at 10 µM amounted to 2.53%.

Consider `CC(C)CNC(=O)[C@H]1CCS(=O)(=O)[C@@H]2CN(Cc3ccc(Cl)cc3)C[C@H]12`, for which the cytotoxicity at 10 µM was -13.9%.

Consider `O=C(Cc1ccccn1)N1CCc2ncnc(N3CCCC3)c2CC1`, for which the cytotoxicity at 10 µM is -2.13%.

As for `Cc1nnc(N2C[C@H](Oc3ccccn3)[C@H]3OCCC[C@H]32)s1`, the cytotoxicity at 10 µM came to 10.7%.

Turning to `Cc1cccc(CN2Cc3ncn(C)c3C(COCC(=O)N(C)C)C2)n1` (stereo unspecified), the cytotoxicity at 10 µM was determined as 4.56%.

Turning to `CC(C)N(C)Cc1cn2c(n1)CN(C(=O)Cc1ccsc1)CC2`, the cytotoxicity at 10 µM was -11.1%.

Consider `O=C(NCC1CC1)[C@@H]1CCO[C@@H]2CCN(Cc3ccc(F)cc3)C[C@H]21`, for which the cytotoxicity at 10 µM is 1.42%.

Regarding `CC(C)n1c(=O)[nH]c2cn(-c3ccc(Cl)cc3)c(=O)n21`, the cytotoxicity at 10 µM is -0.769%.
